# Source: article PMC7238799 (Pulmonary Circulation, 2020)
# Assays:
# Multiple ascending dose = type: in vivo, human; conditions: for Accumulation in plasma exposure (AUC): approximate
# Method in brief: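 Healthy subjects were randomized to test compound or placebo by oral immediate-release capsule in the fasted state. In Cohorts 1–2 (2:1), 50 µg QD escalated to 100, 200, 300 and 400 µg every sixth day if tolerated. In Cohort 3 (4:1), 10 µg BID escalated to 20, 30, 40, 50 and 70 µg. K₂EDTA blood was drawn pre-dose and 0.25–24 h post-dose.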
# [1] = system: rat monocrotaline model of PAH; conditions: oral; cited from earlier work
# Single ascending dose = type: in vivo, human; conditions: for Tmax / AUC(0-inf) / AUC(0-t) / Cmax: both, human, plasma, po
# Method in brief: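 Healthy subjects received one oral immediate-release capsule dose of test compound (30–200 µg) or placebo, with food withheld 1 h after dosing. K₂EDTA blood was drawn pre-dose, at 0.25–120 h, then every 24 h through Day 14. Samples were chilled, centrifuged and frozen at –20 ℃. Plasma was assayed by LC-MS/MS (0.03–15.0 ng/mL). Noncompartmental, linear-trapezoidal parameters are reported as mean (SD), with Tmax as median (min–max).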
# [2] = system: prostacyclin (IP) receptor; conditions: cited from earlier work
# [3] = 100 µg QD, steady state, n = 7, mean (SD)
# [4] = 300 µg QD, steady state, single subject
# [5] = 400 µg QD, near steady-state (Day 21, first day at this dose), single subject
structure (smiles),measurement,setting,value
O=C(O)COC[C@H]1CC[C@H](COC(=O)N(c2ccccc2)c2ccc(Cl)cc2)CC1 [ralinepag],"Ctrough,ss",Multiple ascending dose; [3],1.39 (0.68) ng/mL
same,PTR (peak-to-trough plasma concentration ratio),Multiple ascending dose; [3],4.49 (2.66)
same,"Ctrough,ss",Multiple ascending dose; [4],5.14 ng/mL
same,PTR (peak-to-trough plasma concentration ratio),Multiple ascending dose; [4],3.42
same,"Ctrough,ss",Multiple ascending dose; [5],6.13 ng/mL
same,PTR (peak-to-trough plasma concentration ratio),Multiple ascending dose; [5],3.70
same,"Dose proportionality of Cmax,ss, Ctrough,ss and AUC0–τ,ss",Multiple ascending dose; 10–50 µg BID dose range,approximately dose proportional
same,"Dose proportionality of Cmax,ss, Ctrough,ss and AUC0–τ,ss",Multiple ascending dose; 50–300 µg QD dose range,approximately dose-proportional
same,Accumulation in plasma exposure (AUC),Multiple ascending dose; BID (Q12 hours) dosing,~2.6 fold
same,"Steady-state peak-to-trough ratio, range across doses","Multiple ascending dose; BID dosing, Cohort 3",1.95–2.36
same,Accumulation in plasma exposure (AUC),Multiple ascending dose; QD (Q24 hours) dosing,~1.7 fold
same,"Steady-state peak-to-trough ratio, range across doses","Multiple ascending dose; QD dosing, Cohorts 1 and 2 combined",3.34–4.49
same,Half-life,"Multiple ascending dose; both, human, plasma, oral",17.5 to 18.4 h
same,AUC,"Multiple ascending dose; human, plasma, oral, 10 ug, AUC0–τ, 10 µg BID, Study Day 1 (non-steady-state), τ 12 h, n = 20, mean (SD)",2.51 ng·h/mL
same,AUC,"Multiple ascending dose; human, plasma, oral, 10 ug, AUC0–τ,ss, 10 µg BID, steady state, τ 12 h, n = 20, mean (SD)",6.68 ng·h/mL
same,Cmax,"Multiple ascending dose; human, plasma, oral, 10 ug, Cmax, 10 µg BID, Study Day 1 (non-steady-state), n = 20, mean (SD)",0.412 ng/mL
same,Cmax,"Multiple ascending dose; human, plasma, oral, 10 ug, Cmax,ss, 10 µg BID, steady state, n = 20, mean (SD)",0.86 ng/mL
same,Tmax,"Multiple ascending dose; human, plasma, oral, 10 ug, Tmax, 10 µg BID, Study Day 1 (non-steady-state), n = 20, median (min–max)",1 h
same,Tmax,"Multiple ascending dose; human, plasma, oral, 10 ug, Tmax,ss, 10 µg BID, steady state, n = 20, median (min–max)",1 h
same,Cmax,"Multiple ascending dose; human, plasma, oral, 20 ug, Cmax,ss, 20 µg BID, steady state, n = 20, mean (SD)",1.8 ng/mL
same,AUC,"Multiple ascending dose; human, plasma, oral, 30 ug, AUC0-τ,ss, 30 µg QD, steady state, τ 24 h, n = 3, mean (SD)",24.8 ng·h/mL
same,Cmax,"Multiple ascending dose; human, plasma, oral, 30 ug, Cmax,ss, 30 µg BID, steady state, n = 10, mean (SD)",2.12 ng/mL
same,Cmax,"Multiple ascending dose; human, plasma, oral, 30 ug, Cmax,ss, 30 µg QD, steady state, n = 3, mean (SD)",2.29 ng/mL
same,Tmax,"Multiple ascending dose; human, plasma, oral, 30 ug, Tmax,ss, 30 µg QD, steady state, n = 3, median (min – max)",1 h
same,Cmax,"Multiple ascending dose; human, plasma, oral, 40 ug, Cmax,ss, 40 µg BID, steady state, n = 9, mean (SD)",3.31 ng/mL
same,AUC,"Multiple ascending dose; human, plasma, oral, 50 ug, AUC0-τ, 50 µg QD, Study Day 1 (non-steady-state), τ 24 h, n = 20, mean (SD)",15.9 ng·h/mL
same,AUC,"Multiple ascending dose; human, plasma, oral, 50 ug, AUC0-τ,ss, 50 µg QD, steady state, τ 24 h, n = 16, mean (SD)",26.2 ng·h/mL
same,AUC,"Multiple ascending dose; human, plasma, oral, 50 ug, AUC0–τ,ss, 50 µg BID, steady state, τ 12 h, n = 6, mean (SD)",36 ng·h/mL
same,Cmax,"Multiple ascending dose; human, plasma, oral, 50 ug, Cmax, 50 µg QD, Study Day 1 (non-steady-state), n = 20, mean (SD)",1.88 ng/mL
same,Cmax,"Multiple ascending dose; human, plasma, oral, 50 ug, Cmax,ss, 50 µg BID, steady state, n = 6, mean (SD)",4.43 ng/mL
same,Cmax,"Multiple ascending dose; human, plasma, oral, 50 ug, Cmax,ss, 50 µg QD, steady state, n = 16, mean (SD)",2.74 ng/mL
same,Tmax,"Multiple ascending dose; human, plasma, oral, 50 ug, Tmax, 50 µg QD, Study Day 1 (non-steady-state), n = 20, median (min – max)",2 h
same,Tmax,"Multiple ascending dose; human, plasma, oral, 50 ug, Tmax,ss, 50 µg BID, steady state, n = 6, median (min–max)",1.25 h
same,Tmax,"Multiple ascending dose; human, plasma, oral, 50 ug, Tmax,ss, 50 µg QD, steady state, n = 16, median (min – max)",1.25 h
same,AUC,"Multiple ascending dose; human, plasma, oral, 70 ug, AUC0–τ,ss, 70 µg BID, steady state, τ 12 h, single subject",25.2 ng·h/mL
same,Cmax,"Multiple ascending dose; human, plasma, oral, 70 ug, Cmax,ss, 70 µg BID, steady state, single subject",4.22 ng/mL
same,Tmax,"Multiple ascending dose; human, plasma, oral, 70 ug, Tmax,ss, 70 µg BID, steady state, single subject",1.5 h
same,AUC,"Multiple ascending dose; human, plasma, oral, 100 ug, AUC0-τ,ss, 100 µg QD, steady state, τ 24 h, n = 7, mean (SD)",48.6 ng·h/mL
same,Cmax,"Multiple ascending dose; human, plasma, oral, 100 ug, Cmax,ss, 100 µg QD, steady state, n = 7, mean (SD)",5.15 ng/mL
same,Tmax,"Multiple ascending dose; human, plasma, oral, 100 ug, Tmax,ss, 100 µg QD, steady state, n = 7, median (min – max)",1.5 h
same,AUC,"Multiple ascending dose; human, plasma, oral, 300 ug, AUC0-τ,ss, 300 µg QD, steady state, τ 24 h, single subject",181 ng·h/mL
same,Cmax,"Multiple ascending dose; human, plasma, oral, 300 ug, Cmax,ss, 300 µg QD, steady state, single subject",17.6 ng/mL
same,Tmax,"Multiple ascending dose; human, plasma, oral, 300 ug, Tmax,ss, 300 µg QD, steady state, single subject",4 h
same,Efficacy in rat monocrotaline model of PAH,[1],dose-dependent oral efficacy
same,Tmax,Single ascending dose,1 to 1.5 h
same,AUC(0-inf),Single ascending dose; 30 ug,17.3 ng·h/mL
same,AUC(0-t),Single ascending dose; 30 ug,15.9 ng·h/mL
same,Cmax,Single ascending dose; 30 ug,0.949 ng/mL
same,Tmax,Single ascending dose; 30 ug,1 h
same,AUC(0-inf),Single ascending dose; 50 ug,22.8 ng·h/mL
same,AUC(0-t),Single ascending dose; 50 ug,21.5 ng·h/mL
same,Cmax,Single ascending dose; 50 ug,1.49 ng/mL
same,Tmax,Single ascending dose; 50 ug,1.25 h
same,AUC(0-inf),Single ascending dose; 100 ug,42.6 ng·h/mL
same,AUC(0-t),Single ascending dose; 100 ug,41.2 ng·h/mL
same,Cmax,Single ascending dose; 100 ug,2.65 ng/mL
same,Tmax,Single ascending dose; 100 ug,1.5 h
same,AUC(0-inf),Single ascending dose; 200 ug,103 ng·h/mL
same,AUC(0-t),Single ascending dose; 200 ug,101 ng·h/mL
same,Cmax,Single ascending dose; 200 ug,6.17 ng/mL
same,Tmax,Single ascending dose; 200 ug,1.25 h
same,Dose proportionality of Cmax and AUC,Single ascending dose; single doses from 30 to 200 µg,approximately dose proportional
same,Maximal cAMP stimulation (efficacy percentage relative to iloprost),[2],67%
same,Type of IP receptor agonism,[2],strong partial agonist
same,Functional potency relative to ACT-333679,[2]; greater potency than selexipag active metabolite,6–8 fold
